Among the data in ChEMBL document CHEMBL1125087, “Synthesis and biological activity of new HMG-CoA reductase inhibitors. 1. Lactones of pyridine- and pyrimidine-substituted 3,5-dihydroxy-6-heptenoic (-heptanoic) acids” (J Med Chem, 1990) are IC50 and Relative potency values, retold here.

In experiment [1] the target is T1, 3-hydroxy-3-methylglutaryl-coenzyme A reductase (Rattus norvegicus, UniProt P51639).
T1 sequence (P51639 whole entry): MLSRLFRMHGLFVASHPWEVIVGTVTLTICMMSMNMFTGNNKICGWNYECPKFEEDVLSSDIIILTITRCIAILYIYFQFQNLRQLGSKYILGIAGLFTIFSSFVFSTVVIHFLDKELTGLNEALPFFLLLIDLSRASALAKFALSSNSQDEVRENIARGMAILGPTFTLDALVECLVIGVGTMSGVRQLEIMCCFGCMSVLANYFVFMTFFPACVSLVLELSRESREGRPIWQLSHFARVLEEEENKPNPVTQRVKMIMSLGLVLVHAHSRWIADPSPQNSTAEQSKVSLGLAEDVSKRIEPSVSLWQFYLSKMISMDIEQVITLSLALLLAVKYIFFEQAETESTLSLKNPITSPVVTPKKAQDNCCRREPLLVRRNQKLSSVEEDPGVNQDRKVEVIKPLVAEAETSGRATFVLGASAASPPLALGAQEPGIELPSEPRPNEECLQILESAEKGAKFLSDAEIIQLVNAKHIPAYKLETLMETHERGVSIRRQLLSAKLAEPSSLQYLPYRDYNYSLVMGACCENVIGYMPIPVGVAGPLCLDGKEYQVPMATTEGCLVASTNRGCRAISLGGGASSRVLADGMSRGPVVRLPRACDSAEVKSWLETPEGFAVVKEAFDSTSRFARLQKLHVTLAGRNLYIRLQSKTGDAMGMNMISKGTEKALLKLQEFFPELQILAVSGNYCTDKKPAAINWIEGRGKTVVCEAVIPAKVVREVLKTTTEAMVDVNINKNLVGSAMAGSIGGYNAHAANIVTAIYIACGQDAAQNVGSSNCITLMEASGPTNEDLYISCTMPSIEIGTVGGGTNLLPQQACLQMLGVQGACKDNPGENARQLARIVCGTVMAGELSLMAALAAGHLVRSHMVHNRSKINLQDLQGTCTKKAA
The experiment is described as follows: In vitro inhibition of rat liver HMG-CoA reductase. The essentials:
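Partially purified soluble HMG-CoA reductase from rat liver microsomes. Medium: 6 mM Tris, 2.5 mM EDTA, 2.5 mM DTT, 50 mM NADP, 50 mM glucose 6-phosphate, glucose-6-phosphate dehydrogenase, and 0.91 mM HMG-CoA with [14C]HMG-CoA. Lactones were opened with 1 equiv KOH to potassium dihydroxy carboxylates and tested at multiple concentrations. Incubated at 37 °C for 20 min, then stopped with HClO4. Run in triplicate; IC50 read from a %-inhibition-versus-concentration plot.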

For experiment [2], the target named is T2, 3-hydroxy-3-methylglutaryl-coenzyme A reductase (Homo sapiens, UniProt P04035).
T2 sequence (P04035 whole entry): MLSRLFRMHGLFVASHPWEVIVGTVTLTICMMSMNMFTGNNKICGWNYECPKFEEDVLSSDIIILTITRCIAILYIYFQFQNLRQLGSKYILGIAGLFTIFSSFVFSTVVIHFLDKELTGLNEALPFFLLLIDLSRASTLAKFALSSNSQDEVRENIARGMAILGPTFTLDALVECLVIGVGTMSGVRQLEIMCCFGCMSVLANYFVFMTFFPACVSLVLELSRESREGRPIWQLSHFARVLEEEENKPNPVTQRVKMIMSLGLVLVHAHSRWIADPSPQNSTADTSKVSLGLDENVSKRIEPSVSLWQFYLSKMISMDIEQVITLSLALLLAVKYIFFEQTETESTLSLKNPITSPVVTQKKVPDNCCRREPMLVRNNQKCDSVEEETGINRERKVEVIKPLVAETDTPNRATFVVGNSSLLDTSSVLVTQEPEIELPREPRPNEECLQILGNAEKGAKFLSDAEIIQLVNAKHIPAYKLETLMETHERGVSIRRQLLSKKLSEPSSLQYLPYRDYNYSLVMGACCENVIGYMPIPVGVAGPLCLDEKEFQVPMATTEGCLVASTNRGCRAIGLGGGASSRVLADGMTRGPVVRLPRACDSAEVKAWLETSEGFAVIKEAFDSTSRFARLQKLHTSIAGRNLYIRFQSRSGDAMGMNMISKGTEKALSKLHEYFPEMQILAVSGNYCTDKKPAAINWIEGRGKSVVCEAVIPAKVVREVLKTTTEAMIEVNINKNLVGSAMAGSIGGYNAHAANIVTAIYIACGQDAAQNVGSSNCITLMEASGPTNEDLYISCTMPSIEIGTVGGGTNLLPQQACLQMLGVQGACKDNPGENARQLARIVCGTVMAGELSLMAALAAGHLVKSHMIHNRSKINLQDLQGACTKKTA
Briefly: Inhibition of cellular HMG-CoA reductase in cultures of human HEP G2 cells, determined by decreased incorporation of sodium [14C]acetate into cholesterol. The experiment is classed as cell-based, HepG2. The essentials: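 They were preincubated for 1 h with compound at three concentrations, or with solvent as control, then labeled with [14C]sodium acetate for 3 h. [3H]cholesterol served as internal standard. Cells were saponified, lipids extracted with chloroform/methanol 2:1, and cholesterol isolated by TLC. IC50 came from the treated/control [14C]cholesterol ratio plotted against concentration.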

Experiment [3] addresses T3, 3-hydroxy-3-methylglutaryl-coenzyme A reductase (Homo sapiens) (UniProt P04035).
T3 sequence (whole entry): T2 sequence (P04035 whole entry)
Briefly: Relative inhibition of HMG-CoA reductase compared to Mevinolin.

The IC50 is the concentration at which inhibition is half-maximal. Read a low IC50 as higher potency. Take `CC(C)c1cc(-c2ccccc2)nc(-c2ccc(F)cc2)c1/C=C/[C@@H]1C[C@@H](O)CC(=O)O1`: the concentration for half-maximal inhibition (IC50) in experiment [1] worked out at 4 nM; in experiment [2] it was 10 nM. For the same compound, the Relative potency in experiment [3] stood at 5.

`Cc1nc(C)c(CCC2C[C@@H](O)CC(=O)O2)c(-c2ccc(F)cc2)n1` (some centres undefined): the IC50 in experiment [1] is 1000 nM.

Take `CC(C)c1nc(-c2ccccc2)cc(-c2ccc(F)cc2)c1CCC1C[C@@H](O)CC(=O)O1` (some centres undefined): the IC50 in experiment [1] worked out at 19 nM; in experiment [2], 370 nM. The compound also yielded a Relative potency in experiment [3] of 0.14.

For `CC(C)(C)c1nc(-c2ccccc2)cc(-c2ccc(F)cc2)c1/C=C/[C@@H]1C[C@@H](O)CC(=O)O1`, the IC50 in experiment [1] amounted to 18 nM.

In the case of `CC(C)c1nc(-c2ccccc2)cc(-c2ccc(F)cc2)c1/C=C/[C@@H]1C[C@@H](O)CC(=O)O1` [GLENVASTATIN], the 50% inhibitory concentration (IC50) in experiment [1] amounted to 3 nM; in experiment [2] it was 5 nM. Moreover, in experiment [3], the Relative potency was 10.

Consider `CC(C)c1cc(-c2ccc(F)cc2)c(/C=C/[C@@H]2C[C@@H](O)CC(=O)O2)c(C(C)C)n1`, for which, in experiment [1], the IC50 came out at 3 nM.

As to `Cc1ccc(C)c(-c2cc(-c3ccc(F)cc3)c(/C=C/[C@@H]3C[C@@H](O)CC(=O)O3)c(C(C)C)n2)c1`, the figures for the IC50 in experiment [1] and in experiment [2] were 5 nM and 20 nM, respectively. The compound further came in with a Relative potency in experiment [3] of 2.5.

The compound `Cc1cc(-c2ccc(Cl)cc2)c(/C=C/[C@@H]2C[C@@H](O)CC(=O)O2)c(C)n1` returned an IC50 in experiment [1] of 94 nM.

As to `O=C1C[C@H](O)C[C@@H](/C=C/c2c(-c3ccc(F)cc3)cc(-c3ccccc3)nc2C2CCCCC2)O1`, the IC50 was 30 nM in experiment [1] and above 5000 nM in experiment [2]. This compound registered a Relative potency in experiment [3] above 0.01.

As to `CC(C)c1nc(-c2ccc(F)cc2)cc(-c2ccc(F)cc2)c1/C=C/[C@@H]1C[C@@H](O)CC(=O)O1`, the IC50 in experiment [1] is 2 nM; in experiment [2], 7.5 nM. In experiment [3], the Relative potency is 6.67.

As to `CC(C)c1nc(-c2ccccc2)cc(-c2ccc(C(F)(F)F)cc2)c1/C=C/[C@@H]1C[C@@H](O)CC(=O)O1`, the IC50 in experiment [1] is 36 nM.

The compound `CCc1nc(-c2ccccc2)cc(-c2ccc(F)cc2)c1/C=C/[C@@H]1C[C@@H](O)CC(=O)O1` registered an IC50 in experiment [1] of 40 nM.

Turning to `Cc1cc(C)cc(-c2cc(-c3ccc(F)cc3)c(/C=C/[C@@H]3C[C@@H](O)CC(=O)O3)c(C(C)C)n2)c1`, inhibition in experiment [1] was half-maximal at 8 nM (IC50).

Consider `COc1ccc(-c2cc(-c3ccccc3)nc(C(C)C)c2/C=C/[C@@H]2C[C@@H](O)CC(=O)O2)cc1`, for which the 50% inhibitory concentration (IC50) in experiment [1] is 13 nM; in experiment [2] it was 150 nM. In experiment [3], this compound gave a Relative potency of 0.33.

As for `CC(C)c1nc(-c2ccc(F)cc2)nc(-c2ccc(F)cc2)c1/C=C/[C@@H]1C[C@@H](O)CC(=O)O1`, the values for the half-maximal inhibitory concentration (IC50) in experiment [1] and in experiment [2] were 1 nM and 18 nM, respectively. This compound also displayed a Relative potency in experiment [3] of 2.78.

As to `CC(C)c1nc(-c2ccc(F)cc2)c(/C=C/[C@@H]2C[C@@H](O)CC(=O)O2)c(C(C)C)n1`, the IC50 in experiment [1] stood at 3 nM; in experiment [2], 4.8 nM. The compound also yielded a Relative potency in experiment [3] of 10.4.

As to `CC(C)c1nc(C2CCCCC2)nc(-c2ccc(F)cc2)c1/C=C/[C@@H]1C[C@@H](O)CC(=O)O1`, the IC50 in experiment [1] was 1 nM; in experiment [2], 26 nM. In experiment [3], this compound registered a Relative potency of 1.92.

On to `CC(C)c1nc(-c2ccccc2)nc(-c2ccc(F)cc2)c1/C=C/[C@@H]1C[C@@H](O)CC(=O)O1`, for which the half-maximal inhibitory concentration (IC50) in experiment [1] worked out at 3 nM; in experiment [2], 5 nM. In addition, the Relative potency in experiment [3] is 10.

On to `Cc1nc(-c2ccccc2)cc(-c2ccc(F)cc2)c1/C=C/[C@@H]1C[C@@H](O)CC(=O)O1`, for which the IC50 is 38 nM in experiment [1] and 90 nM in experiment [2]. In experiment [3], the Relative potency worked out at 0.56.

Regarding `CC(C)c1nc(C(C)(C)C)cc(-c2ccc(F)cc2)c1/C=C/[C@@H]1C[C@@H](O)CC(=O)O1`, the results for the IC50 in experiment [1] and in experiment [2] were 1 nM and 20 nM, respectively. In experiment [3], this compound came in with a Relative potency of 2.5.

As to `Cc1nc(C)c(/C=C/[C@@H]2C[C@@H](O)CC(=O)O2)c(-c2ccc(F)cc2)n1`, inhibition in experiment [1] was half-maximal at 500 nM (IC50).

Consider `CC[C@H](C)C(=O)O[C@H]1C[C@@H](C)C=C2C=C[C@H](C)[C@H](CC[C@@H]3C[C@@H](O)CC(=O)O3)[C@H]21` [LOVASTATIN], for which the IC50 in experiment [1] came out at 8 nM.

For the compound `Cc1cc(-c2ccc(F)cc2)c(/C=C/[C@@H]2C[C@@H](O)CC(=O)O2)c(C(C)C)n1`, the half-inhibitory concentration (IC50) in experiment [1] was 9 nM; in experiment [2], 50 nM. This compound also yielded a Relative potency in experiment [3] of 1.

For the compound `Cc1cc(-c2ccc(F)cc2)c(/C=C\[C@@H]2C[C@@H](O)CC(=O)O2)c(C)n1`, the IC50 in experiment [1] is above 1000 nM.

With `Cc1cc(-c2ccc(F)cc2)c(/C=C/[C@@H]2C[C@@H](O)CC(=O)O2)c(C)n1`, the 50% inhibitory concentration (IC50) turned out to be 260 nM in experiment [1] and 2000 nM in experiment [2]. Further, the Relative potency in experiment [3] was determined as 0.03.

Take `Cc1nc(-c2ccccc2)cc(-c2ccc(F)cc2)c1/C=C\[C@@H]1C[C@@H](O)CC(=O)O1`: the IC50 in experiment [1] is 100 nM; in experiment [2] it was 5000 nM. Besides, the Relative potency in experiment [3] turned out to be 0.08.

In the case of `CCc1nc(-c2ccccc2)cc(-c2ccc(F)cc2)c1CCC1C[C@@H](O)CC(=O)O1` (some centres undefined), the concentration for half-maximal inhibition (IC50) in experiment [1] amounted to 3 nM.

On to `CC(C)c1nc(C2CCCCC2)cc(-c2ccc(F)cc2)c1/C=C/[C@@H]1C[C@@H](O)CC(=O)O1`, for which the concentration for half-maximal inhibition (IC50) in experiment [1] stood at 4 nM; in experiment [2], 9.5 nM. Besides, the Relative potency in experiment [3] worked out at 5.26.

`Cc1nc(C)c(/C=C\[C@@H]2C[C@@H](O)CC(=O)O2)c(-c2ccc(Cl)cc2)n1` came in with a half-maximal inhibitory concentration (IC50) in experiment [1] above 1000 nM.

The compound `Cc1nc(C)c(/C=C/[C@@H]2C[C@@H](O)CC(=O)O2)c(-c2ccc(Cl)cc2)n1` came in with an IC50 in experiment [1] of 600 nM.
